Experiment [1] in a line: inhibitors of TNFa-induced NFkB p65 translocation, primary screen, imaging, HUVEC, MLSMR starter and 10KST1 sets (AID 438;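 active = inhibition above 20% together with a positive visual image hit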;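 note: compound added about 3h40 before a 20 min TNFalpha stimulation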;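 for inhibition: signal is the nuclear over cytoplasmic p65 intensity ratio per well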). The conditions noted are these: HUVEC TNFa-induced p65 nuclear translocation; cell count: measured here: nuclei count (cytotoxicity indicator), at 2.08 µM; inhibition: at 2 µM, stronger effect = higher value, 0% TNFa-plus-vehicle, 100% no-TNFa wells.
The nature of experiment [2]: inhibitors of mutant huntingtin aggregation, primary screen, imaging, exon1htt(103Q)mCFP cells, high-content imaging (AID 483;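 active = visual image review flags a hit and inhibition of aggregation exceeds 20%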;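 note: compound exposure lasted 3 days before fixation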;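 for nuclei count: percent of the per-plate median nuclei count of sample wells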). The conditions noted are these: exon1htt(103Q)mCFP cell line, aggregate imaging, at 2 µM; inhibition of aggregation: stronger effect = higher value; nuclei count: measured here: cell count, toxicity.
The nature of experiment [3]: inhibitors of E-selectin induction by TNFa, primary screen, imaging, HUVEC, immunofluorescence, MLSMR starter and 10KST1 sets (AID 487;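 active = visually confirmed hit in the image check and inhibition above 20%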;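 for inhibition: signal is fraction of cell area covered by stained E-selectin grains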;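 for nuclei count: 100% = median nuclei count of all wells on the same plate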). The conditions noted are these: HUVEC TNFalpha-induced E-selectin immunofluorescence imaging, at 2 µM; inhibition: stronger effect = higher value; nuclei count: measured here: cell number, toxicity.
Experiment [4] deals with Voltage-gated potassium channel subunit beta-2 (Rattus norvegicus) (UniProt P62483). The experiment in a line: KvBeta enzyme negative modulators, primary screen, biochemical, NADPH fluorescence (AID 622).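 Note: slope of raw intensity against log time taken from 70 to 1610 s.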 The conditions noted are these: recombinant KvBeta, 4-cyanobenzaldehyde reduction, at 10 µM, stronger effect = higher value.
The target is the same in experiment [5]. The experiment in a line: KvBeta positive modulators, primary screen, biochemical, NADPH fluorescence (AID 623;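 active = NADPH fluorescence slope more negative than the mean of all samples by about 3 SD, 99.7% confidence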;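 note: fluorescence intensity change per second fitted from 20 to 320 s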). The conditions noted are these: Recombinant KvBeta, NADPH fluorescence decrease slope, 10 min; at 10 µM; stronger effect = lower value.
Experiment [6] has as its target Muscarinic acetylcholine receptor M4 (Homo sapiens) (UniProt P08173). The experiment in a line: compounds altering M4/GIRK thallium flux, either direction, primary screen, M4 allosteric agonist project, cell-based, HEK293 M4/GIRK, BTC-AM (AID 625;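 active = fluorescence slope after compound addition differing from the mean of all tested samples at 99.7% confidence, mostly higher but some lower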;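 note: thallium influx through GIRK channels coupled to M4 in HEK293 cells with BTC-AM dye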). To be noted: at 10 µM, actives lie on both sides. In short, it runs like this:
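assay system = HEK293 cells with M4 receptor and GIRK channels | medium = pH 7.3 thallium assay buffer | doses = 10 µM final, single point | timing = cells overnight at 37 °C, BTC-AM loading 1 h, reads 2 min total | signal = BTC-AM fluorescence, 1 Hz kinetic reads | read-out = post-addition slope, 15–24 s, of baseline-normalized fluorescence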

Experiment [7] can be described thus: inhibitors of Sendai virus-induced IRF3 signaling, primary screen, TLR/RLR signaling modifier project, cell-based, Sendai virus stimulus, luciferase, 10K MLSCN set (AID 602276;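 active = inhibition at or above 50% at 10 µM; inactive = inhibition below 50%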;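 note: firefly luciferase from ISG56 promoter only with Renilla not read in this screen; 0% = Sendai virus plus DMSO and 100% = medium plus DMSO without virus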). The conditions noted are these: HEK293 RL24 IRF3 luciferase reporter, at 10 µM, stronger effect = higher value. A general note: Reporter assays use an easily measured gene product as a stand-in for the process of interest.

Experiment [8] can be described thus: inhibitors of poly I:C-induced TLR3 signaling, primary screen, cell-based, poly I:C stimulus, luciferase, 10K MLSCN set (AID 602277;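 active = inhibition of the reporter signal at or above 50%; inactive = inhibition below 50%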). To be noted: HEK293-TLR3 RL24 IRF3 luciferase reporter, at 10 µM, stronger effect = higher value.

The source of these data is PubChem BioAssay.

Activity calls are given as the source filed them.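 Rule for the calls, unless noted: active = fluorescence slope higher than the sample average by over 3 SD (cut at about -0.22 in these data, passing the limit was not always enough); inactive = the rest.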

Voltage-gated potassium channel subunit beta-2 (Rattus norvegicus), sequence (P62483 whole entry, looked up): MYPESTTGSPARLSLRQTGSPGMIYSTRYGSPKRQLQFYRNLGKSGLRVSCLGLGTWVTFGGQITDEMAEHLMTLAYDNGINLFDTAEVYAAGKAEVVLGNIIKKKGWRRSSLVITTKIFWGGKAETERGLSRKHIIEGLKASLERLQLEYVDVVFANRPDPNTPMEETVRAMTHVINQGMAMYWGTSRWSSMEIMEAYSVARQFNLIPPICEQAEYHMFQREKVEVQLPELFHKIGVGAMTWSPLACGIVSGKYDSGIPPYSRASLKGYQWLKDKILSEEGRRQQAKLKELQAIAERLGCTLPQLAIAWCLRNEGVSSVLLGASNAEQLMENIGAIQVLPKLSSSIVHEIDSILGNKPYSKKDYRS
Muscarinic acetylcholine receptor M4 (Homo sapiens), sequence (P08173 whole entry, looked up): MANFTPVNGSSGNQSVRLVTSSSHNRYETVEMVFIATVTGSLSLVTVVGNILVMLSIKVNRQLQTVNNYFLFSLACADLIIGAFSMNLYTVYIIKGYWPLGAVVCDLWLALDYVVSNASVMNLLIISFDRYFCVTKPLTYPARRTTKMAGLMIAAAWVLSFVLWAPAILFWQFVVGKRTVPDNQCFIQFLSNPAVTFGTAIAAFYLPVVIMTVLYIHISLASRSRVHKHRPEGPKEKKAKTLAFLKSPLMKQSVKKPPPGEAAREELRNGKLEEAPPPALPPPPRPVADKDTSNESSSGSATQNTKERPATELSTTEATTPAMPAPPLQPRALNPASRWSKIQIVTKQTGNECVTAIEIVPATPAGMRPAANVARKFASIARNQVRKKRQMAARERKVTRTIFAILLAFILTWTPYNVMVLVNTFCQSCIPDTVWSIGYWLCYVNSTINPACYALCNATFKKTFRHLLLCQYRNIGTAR

What is called inhibition is the relative decrease from the control value, in per cent. Take `O=C(CN1C(=O)CCSc2ccccc21)Nc1ccc2c(c1)OCO2`: the cell count in experiment [1] was 700. The inhibition in experiment [1] is -1.6% (inactive); in experiment [3], -215% (inactive); in experiment [7], 12.5% (inactive); in experiment [8], 23.4% (inactive). Besides, the inhibition of aggregation in experiment [2] was 31.4% (inactive). Besides, the nuclei count is 91.2% in experiment [2] and 111% in experiment [3]. The fluorescence slope in experiment [4] was -0.474 (inactive); in experiment [6] it was 0.00631 (inactive). In addition, the NADPH fluorescence slope in experiment [5] is -2.4e-05 (inactive).
Turning to `NS(=O)(=O)c1ccc(NCc2c(F)cccc2Cl)cc1`, the cell count in experiment [1] worked out at 300. Also, the inhibition in experiment [1] was -3% (inactive); in experiment [3] it was 38.8% (inactive); in experiment [7], 8.08% (inactive); in experiment [8] it was -2.77% (inactive). The inhibition of aggregation in experiment [2] is 36.6% (inactive). Besides, the values for the nuclei count in experiment [2] and in experiment [3] were 79.8% and 99.4%, respectively. In addition, the fluorescence slope in experiment [4] was -0.515 (inactive); in experiment [6], 0.00288 (inactive). In addition, in experiment [5], the NADPH fluorescence slope was -0.000161 (inactive).
As for `COCCNC(=O)Cn1nc(C(F)(F)F)c(Br)c1C`, in experiment [1], the cell count came to 376. Also, the inhibition is 1.1% (inactive) in experiment [1], 0.5% (inactive) in experiment [3], 3.89% (inactive) in experiment [7] and 20.6% (inactive) in experiment [8]. In addition, the inhibition of aggregation in experiment [2] is 19.5% (inactive). The nuclei count came out at 65.4% in experiment [2] and 92% in experiment [3]. For the same compound, the values for the fluorescence slope in experiment [4] and in experiment [6] were -0.548 (inactive) and 0.00551 (inactive), respectively. The NADPH fluorescence slope in experiment [5] was -4.9e-05 (inactive).
With `CCS(=O)(=O)N1CCC(C(=O)NC2CCCCC2)CC1`, in experiment [1], the cell count turned out to be 572. Besides, the inhibition was 4.5% (inactive) in experiment [1], 15.2% (inactive) in experiment [3], 10% (inactive) in experiment [7] and 16% (inactive) in experiment [8]. In experiment [2], the inhibition of aggregation is 7.8% (inactive). In addition, the figures for the nuclei count in experiment [2] and in experiment [3] were 110% and 118%, respectively. Besides, the values for the fluorescence slope in experiment [4] and in experiment [6] were -0.483 (inactive) and 0.00287 (inactive), respectively. In addition, the NADPH fluorescence slope in experiment [5] was -0.000241 (inactive).
As for `CCC(Sc1ccc(C(=O)O)cc1)C(=O)O` (stereo not given), the cell count in experiment [1] was found to be 319. In addition, the inhibition in experiment [1] was -1.8% (inactive); in experiment [3] it was -40.5% (inactive); in experiment [7], 1.75% (inactive); in experiment [8], 7.14% (inactive). Further, in experiment [2], the inhibition of aggregation was -13.8% (inactive). Moreover, the nuclei count came out at 110% in experiment [2] and 109% in experiment [3]. In addition, the fluorescence slope was -0.566 (inactive) in experiment [4] and 0.0053 (inactive) in experiment [6]. In experiment [5], the NADPH fluorescence slope is -2.4e-05 (inactive).
In the case of `O=C(Nc1ccc2nn(-c3ccccc3)nc2c1)c1ccc(Br)o1`, the cell count in experiment [1] was 355. Also, the inhibition is -1.7% (inactive) in experiment [1], 6.4% (inactive) in experiment [3], -22.8% (inactive) in experiment [7] and -70.4% (inactive) in experiment [8]. The inhibition of aggregation in experiment [2] was 9.1% (inactive). For the same compound, the nuclei count is 106% in experiment [2] and 101% in experiment [3]. Also, the fluorescence slope in experiment [4] is -0.213 (inactive); in experiment [6], 0.00781 (inactive). The NADPH fluorescence slope in experiment [5] was -2.9e-05 (inactive).
Consider `COc1ccc(S(=O)(=O)NC2CCCCC2)c(C)c1C`, for which the cell count in experiment [1] came to 426. Besides, the inhibition in experiment [1] was 8.4% (inactive); in experiment [3] it was 65.4% (inactive); in experiment [7], 20.3% (inactive); in experiment [8], 26.9% (inactive). Moreover, the inhibition of aggregation in experiment [2] is -3% (inactive). In addition, the results for the nuclei count in experiment [2] and in experiment [3] were 101% and 108%, respectively. For the same compound, the fluorescence slope is -0.557 (inactive) in experiment [4] and 0.00523 (inactive) in experiment [6]. In addition, the NADPH fluorescence slope in experiment [5] was 1.8e-05 (inactive).
Turning to `O=C(CSc1nnc(-c2cccnc2)o1)Nc1ccccn1`, the cell count in experiment [1] was found to be 328. Besides, the inhibition was 3.2% (inactive) in experiment [1], -60.6% (inactive) in experiment [3], -56.5% (inactive) in experiment [7] and -126% (inactive) in experiment [8]. In experiment [2], the inhibition of aggregation was 7.3% (inactive). Moreover, the nuclei count in experiment [2] came out at 99.4%; in experiment [3], 131%. For the same compound, the fluorescence slope in experiment [4] was -0.317 (inactive); in experiment [6] it was 0.0082 (inactive). Further, in experiment [5], the NADPH fluorescence slope is 5.1e-06 (inactive).
For `Cc1cc(Cl)c(S(=O)(=O)NC2CCCCC2)cc1OCC(=O)Nc1nncs1`, in experiment [1], the cell count worked out at 308. Also, the inhibition in experiment [1] was -21.3% (inactive); in experiment [3] it was -32.9% (inactive); in experiment [7] it was 13.4% (inactive); in experiment [8] it was 0.658% (inactive). The inhibition of aggregation in experiment [2] is -4.2% (inactive). The nuclei count in experiment [2] amounted to 107%; in experiment [3], 118%. Besides, the fluorescence slope in experiment [4] was -0.506 (inactive); in experiment [6], 0.00536 (inactive). Further, the NADPH fluorescence slope in experiment [5] was -3.4e-05 (inactive).
Take `O=C(CCn1c(=O)oc2ccccc21)NCCN1CCc2ccccc2C1`: the cell count in experiment [1] was determined as 375. The inhibition in experiment [1] was 7.2% (inactive); in experiment [3], -315% (inactive); in experiment [7], 15.7% (inactive); in experiment [8], 29.6% (inactive). The inhibition of aggregation in experiment [2] is 5.1% (inactive). Moreover, the nuclei count in experiment [2] was determined as 93.1%; in experiment [3], 108%. Besides, the fluorescence slope was -0.451 (inactive) in experiment [4] and 0.00577 (inactive) in experiment [6]. For the same compound, in experiment [5], the NADPH fluorescence slope was -2.5e-05 (inactive).
